Data as given in ChEMBL document CHEMBL1212734, “In vitro pharmacodynamics of levofloxacin and other aerosolized antibiotics under multiple conditions relevant to chronic pulmonary infection in cystic fibrosis” (2010).
Converted amounts (≈) assume the structure as drawn.

Assays:
Type in all cases: functional
Pseudomonas aeruginosa [1] = test: Antibacterial activity against Pseudomonas aeruginosa PA5043 assessed as inhibition of biofilm formation by microtiter plate reader assay
In short: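 Biofilms of cystic fibrosis P. aeruginosa isolates were grown and tested by a previously described method. The endpoint was the biofilm inhibitory concentration, the drug level that prevents biofilm cell growth, compared against planktonic broth-microdilution MICs.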

Pseudomonas aeruginosa [2] = test: Antibacterial activity against Pseudomonas aeruginosa PA880 assessed as time required for reduction of bacterial load to 3 log CFU/ml at 0.6 mg/ml up to 48 hrs by time-kill assay
In short: (§1)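 Overnight cultures were diluted and grown at 37°C to OD600 ≈0.3, then set at 5 × 10^5–1 × 10^6 CFU/ml in 10 ml CAMHB. Drug was added at 0.2, 0.6 or 2.0 mg/ml, and cultures were shaken at 37°C. Samples taken at 0, 0.5, 1, 2, 4, 8 and 24 h were washed twice in CAMHB, diluted in saline and plated on Mueller-Hinton agar. Plates were incubated up to 48 h before colony counting.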

Pseudomonas aeruginosa [3] = test: Antibacterial activity against Pseudomonas aeruginosa PA5026 assessed as time required for reduction of bacterial load to 3 log CFU/ml at 0.6 mg/ml up to 48 hrs by time-kill assay; in short: as §1
Pseudomonas aeruginosa [4] = test: Antibacterial activity against Pseudomonas aeruginosa PA5020 by broth dilution method
Pseudomonas aeruginosa [5] = test: Antibacterial activity against Pseudomonas aeruginosa PA876 assessed as time required for reduction of bacterial load to 3 log CFU/ml at 0.2 mg/ml up to 48 hrs by time-kill assay; in short: as §1
Pseudomonas aeruginosa [6] = test: Antibacterial activity against Pseudomonas aeruginosa PA5026 assessed as time required for reduction of bacterial load to 3 log CFU/ml at 0.2 mg/ml up to 48 hrs by time-kill assay; in short: as §1
Pseudomonas aeruginosa [7] = test: Antibacterial activity against Pseudomonas aeruginosa PA899 assessed as time required for reduction of bacterial load to 3 log CFU/ml at 0.2 mg/ml up to 48 hrs by time-kill assay; in short: as §1
Pseudomonas aeruginosa [8] = test: Antibacterial activity against Pseudomonas aeruginosa PA1036 assessed as time required for reduction of bacterial load to 3 log CFU/ml at 0.2 mg/ml up to 48 hrs by time-kill assay; in short: as §1
[9] = test system: Stenotrophomonas maltophilia; test: Antibacterial activity against Stenotrophomonas maltophilia by broth dilution method
Pseudomonas aeruginosa [10] = test: Antibacterial activity against Pseudomonas aeruginosa PA5020 assessed as time required for reduction of bacterial load to 3 log CFU/ml at 0.2 mg/ml up to 48 hrs by time-kill assay; in short: as §1
Pseudomonas aeruginosa [11] = test: Antibacterial activity against Pseudomonas aeruginosa PA861 assessed as time required for reduction of bacterial load to 3 log CFU/ml at 0.2 mg/ml up to 48 hrs by time-kill assay; in short: as §1
Pseudomonas aeruginosa [12] = test: Antibacterial activity against Pseudomonas aeruginosa PA5026 by broth dilution method
In short: (§2)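 Broth microdilution MIC per CLSI reference method; twofold serial dilutions in cation-adjusted Mueller-Hinton broth. […] Endpoint read by OD600 and confirmed visually.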

Pseudomonas aeruginosa [13] = test: Antibacterial activity against Pseudomonas aeruginosa PA1054 assessed as time required for reduction of bacterial load to 3 log CFU/ml at 0.2 mg/ml up to 48 hrs by time-kill assay; in short: as §1
Pseudomonas aeruginosa [14] = test: Antibacterial activity against Pseudomonas aeruginosa PA881 assessed as time required for reduction of bacterial load to 3 log CFU/ml at 0.2 mg/ml up to 48 hrs by time-kill assay; in short: as §1
Pseudomonas aeruginosa [15] = test: Antibacterial activity against Pseudomonas aeruginosa PA1036 assessed as time required for reduction of bacterial load to 3 log CFU/ml at 0.6 mg/ml up to 48 hrs by time-kill assay; in short: as §1
Pseudomonas aeruginosa [16] = test: Antibacterial activity against Pseudomonas aeruginosa PA899 assessed as time required for reduction of bacterial load to 3 log CFU/ml at 0.6 mg/ml up to 48 hrs by time-kill assay; in short: as §1
Pseudomonas aeruginosa [17] = test: Antibacterial activity against Pseudomonas aeruginosa PA876 assessed as time required for reduction of bacterial load to 3 log CFU/ml at 0.6 mg/ml up to 48 hrs by time-kill assay; in short: as §1
[18] = test system: Achromobacter xylosoxidans; test: Antibacterial activity against Alcaligenes xylosoxidans by broth dilution method
Pseudomonas aeruginosa [19] = test: Antibacterial activity against Pseudomonas aeruginosa PA1036 assessed as time required for reduction of bacterial load to 3 log CFU/ml at 2 mg/ml up to 48 hrs by time-kill assay; in short: as §1
Pseudomonas aeruginosa [20] = test: Antibacterial activity against Pseudomonas aeruginosa PA1036 by broth dilution method; in short: as §2
Staphylococcus aureus = test: Antibacterial activity against methicillin-resistant Staphylococcus aureus by broth dilution method; in short: as §2
Pseudomonas aeruginosa [21] = test: Antibacterial activity against Pseudomonas aeruginosa PA5063 by broth dilution method; in short: as §2
Pseudomonas aeruginosa [22] = test: Antibacterial activity against Pseudomonas aeruginosa PA1042 assessed as time required for reduction of bacterial load to 3 log CFU/ml at 0.2 mg/ml up to 48 hrs by time-kill assay; in short: as §1
Pseudomonas aeruginosa [23] = test: Antibacterial activity against Pseudomonas aeruginosa PA861 assessed as time required for reduction of bacterial load to 3 log CFU/ml at 0.6 mg/ml up to 48 hrs by time-kill assay; in short: as §1
Pseudomonas aeruginosa [24] = test: Antibacterial activity against Pseudomonas aeruginosa PA881 assessed as time required for reduction of bacterial load to 3 log CFU/ml at 2 mg/ml up to 48 hrs by time-kill assay; in short: as §1
Pseudomonas aeruginosa [25] = test: Antibacterial activity against Pseudomonas aeruginosa ATCC 27853 assessed as time required for reduction of bacterial load to 3 log CFU/ml at 0.6 mg/ml up to 48 hrs by time-kill assay
Pseudomonas aeruginosa [26] = test: Antibacterial activity against Pseudomonas aeruginosa PA881 assessed as time required for reduction of bacterial load to 3 log CFU/ml at 0.6 mg/ml up to 48 hrs by time-kill assay; in short: as §1
Pseudomonas aeruginosa [27] = test: Antibacterial activity against Pseudomonas aeruginosa PA1042 assessed as time required for reduction of bacterial load to 3 log CFU/ml at 2 mg/ml up to 48 hrs by time-kill assay; in short: as §1
Pseudomonas aeruginosa [28] = test: Antibacterial activity against Pseudomonas aeruginosa PA5026 assessed as time required for reduction of bacterial load to 3 log CFU/ml at 2 mg/ml up to 48 hrs by time-kill assay; in short: as §1
Pseudomonas aeruginosa [29] = test: Antibacterial activity against Pseudomonas aeruginosa PA5020 assessed as time required for reduction of bacterial load to 3 log CFU/ml at 0.6 mg/ml up to 48 hrs by time-kill assay; in short: as §1
Pseudomonas aeruginosa [30] = test: Antibacterial activity against Pseudomonas aeruginosa PA5020 assessed as time required for reduction of bacterial load to 3 log CFU/ml at 2 mg/ml up to 48 hrs by time-kill assay; in short: as §1
Pseudomonas aeruginosa [31] = test: Antibacterial activity against Pseudomonas aeruginosa ATCC 27853 assessed as time required for reduction of bacterial load to 3 log CFU/ml at 0.2 mg/ml up to 48 hrs by time-kill assay
Pseudomonas aeruginosa [32] = test: Antibacterial activity against Pseudomonas aeruginosa PA861 by broth dilution method; in short: as §2
Pseudomonas aeruginosa [33] = test: Antibacterial activity against Pseudomonas aeruginosa PA1022 assessed as time required for reduction of bacterial load to 3 log CFU/ml at 0.6 mg/ml up to 48 hrs by time-kill assay; in short: as §1

SMILES | BBC (Pseudomonas aeruginosa [1]) [µg/mL] | Time (Pseudomonas aeruginosa [2]) | Time (Pseudomonas aeruginosa [3]) | MIC (Pseudomonas aeruginosa [4]) [µg/mL] | Time (Pseudomonas aeruginosa [5]) | Time (Pseudomonas aeruginosa [6]) | Time (Pseudomonas aeruginosa [7]) | Time (Pseudomonas aeruginosa [8]) | MIC50 [9] [µg/mL] | MIC90 [9] [µg/mL] | Time (Pseudomonas aeruginosa [10]) [h] | Time (Pseudomonas aeruginosa [11]) | MIC (Pseudomonas aeruginosa [12]) [µg/mL] | Time (Pseudomonas aeruginosa [13]) | Time (Pseudomonas aeruginosa [14]) | Time (Pseudomonas aeruginosa [15]) | Time (Pseudomonas aeruginosa [16]) | Time (Pseudomonas aeruginosa [17]) | MIC50 [18] [µg/mL] | MIC90 [18] [µg/mL] | further results
C[C@H]1[C@H](NC(=O)/C(=N\OC(C)(C)C(=O)O)c2csc(N)n2)C(=O)N1S(=O)(=O)O [AZTREONAM] | >64 | 4 h | >24 h | 64 (≈ 147 µM) | >24 h | >24 h | >24 h | >24 h | > 128 | > 128 | >24 | >24 h | > 128 | 24 h | 8 h | 24 h | 24 h | >24 h | 64 (≈ 147 µM) | > 128 | Time (Pseudomonas aeruginosa [19]): 24 h; MIC (Pseudomonas aeruginosa [20]): 32 µg/mL (≈ 73.5 µM); MIC50 (Staphylococcus aureus): > 512 µg/mL; MIC90 (Staphylococcus aureus): > 512 µg/mL; MIC (Pseudomonas aeruginosa [21]): 8 µg/mL (≈ 18.4 µM); Time (Pseudomonas aeruginosa [22]): 8 h; Time (Pseudomonas aeruginosa [23]): >24 h; Time (Pseudomonas aeruginosa [24]): 8 h; Time (Pseudomonas aeruginosa [25]): 24 h; Time (Pseudomonas aeruginosa [26]): 8 h; Time (Pseudomonas aeruginosa [27]): 2 h; Time (Pseudomonas aeruginosa [28]): >24 h; Time (Pseudomonas aeruginosa [29]): >24 h; Time (Pseudomonas aeruginosa [30]): 24 h; Time (Pseudomonas aeruginosa [31]): 24 h; MIC (Pseudomonas aeruginosa [32]): 128 µg/mL (≈ 294 µM); Time (Pseudomonas aeruginosa [33]): >24 h
C[C@H]1COc2c(N3CCN(C)CC3)c(F)cc3c(=O)c(C(=O)O)cn1c23.C[C@H]1COc2c(N3CCN(C)CC3)c(F)cc3c(=O)c(C(=O)O)cn1c23.O [LEVOFLOXACIN] | 1 | <=0.5 hr | <=0.5 hr | 16 | <=0.5 hr | <=0.5 hr | <=0.5 hr | <=0.5 hr | 2 | 8 | 4 | <=0.5 hr | 8 | <=0.5 hr | <=0.5 hr | <=0.5 hr | <=0.5 hr | <=0.5 hr | 4 | 16 | Time (Pseudomonas aeruginosa [19]): <=0.5 hr; MIC (Pseudomonas aeruginosa [20]): 8 µg/mL; MIC50 (Staphylococcus aureus): 4 µg/mL; MIC90 (Staphylococcus aureus): 32 µg/mL; MIC (Pseudomonas aeruginosa [21]): 0.5 µg/mL; Time (Pseudomonas aeruginosa [22]): <=0.5 hr; Time (Pseudomonas aeruginosa [23]): <=0.5 hr; Time (Pseudomonas aeruginosa [24]): <=0.5 hr; Time (Pseudomonas aeruginosa [25]): <=0.5 hr; Time (Pseudomonas aeruginosa [26]): <=0.5 hr; Time (Pseudomonas aeruginosa [27]): <=0.5 hr; Time (Pseudomonas aeruginosa [28]): <=0.5 hr; Time (Pseudomonas aeruginosa [29]): 4 h; Time (Pseudomonas aeruginosa [30]): 2 h; Time (Pseudomonas aeruginosa [31]): <=0.5 hr; MIC (Pseudomonas aeruginosa [32]): 32 µg/mL; Time (Pseudomonas aeruginosa [33]): <=0.5 hr
NC[C@H]1O[C@H](O[C@H]2[C@H](O)[C@@H](O[C@H]3O[C@H](CO)[C@@H](O)[C@H](N)[C@H]3O)[C@H](N)C[C@@H]2N)[C@H](N)C[C@@H]1O [TOBRAMYCIN] | 8 | <=0.5 hr | 1 h | 8 (≈ 17.1 µM) | 4 h | 2 h | <=0.5 hr | <=0.5 hr | > 32 | > 32 | 4 | 8 h | 32 (≈ 68.4 µM) | <=0.5 hr | <=0.5 hr | <=0.5 hr | <=0.5 hr | 4 h | > 32 | > 32 | Time (Pseudomonas aeruginosa [19]): <=0.5 hr; MIC (Pseudomonas aeruginosa [20]): 1 µg/mL (≈ 2.14 µM); MIC50 (Staphylococcus aureus): 128 µg/mL (≈ 274 µM); MIC90 (Staphylococcus aureus): > 128 µg/mL; MIC (Pseudomonas aeruginosa [21]): 0.25 µg/mL (≈ 0.535 µM); Time (Pseudomonas aeruginosa [22]): 1 h; Time (Pseudomonas aeruginosa [23]): 8 h; Time (Pseudomonas aeruginosa [24]): <=0.5 hr; Time (Pseudomonas aeruginosa [25]): <=0.5 hr; Time (Pseudomonas aeruginosa [26]): <=0.5 hr; Time (Pseudomonas aeruginosa [27]): <=0.5 hr; Time (Pseudomonas aeruginosa [28]): <=0.5 hr; Time (Pseudomonas aeruginosa [29]): 2 h; Time (Pseudomonas aeruginosa [30]): 2 h; Time (Pseudomonas aeruginosa [31]): <=0.5 hr; MIC (Pseudomonas aeruginosa [32]): 16 µg/mL (≈ 34.2 µM); Time (Pseudomonas aeruginosa [33]): 4 h
